These results are taken from ChEMBL document CHEMBL5136969, “A niclosamide-tobramycin hybrid adjuvant potentiates cefiderocol against P. aeruginosa” (2021).

Active and inactive are the calls of the source.

For experiment [1], the system named is Acinetobacter baumannii. In words: Potentiation of cefiderocol-induced antibiotic activity against Acinetobacter baumannii ATCC 17978 assessed as MIC fold reduction at 8 ug/ml after 18 hrs by microbroth dilution method. In kind it is functional. The settings on record: dose 8 µg/ml. In a few lines:
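Initial screen in MHB using a fixed 8 μg mL−1 of adjuvant combined with each antibiotic under 2-fold dilution. Broth microdilution used about 5 × 10^5 CFU/mL at 37 °C for 18 h, with visible turbidity read and confirmed at 590 nm. Fold-potentiation = antibiotic MIC alone ÷ antibiotic MIC with adjuvant.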

The test system of experiment [2] is Pseudomonas aeruginosa. Description: Potentiation of linezolid-induced antibiotic activity against Pseudomonas aeruginosa PAO1 assessed as MIC fold reduction at 8 ug/ml after 18 hrs by microbroth dilution method. The settings on record: dose 8 µg/ml. The experiment is classed as functional. Put shortly:
(§1)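 Adjuvant held at a fixed 8 μg/mL while the antibiotic was 2-fold serially diluted in Mueller-Hinton broth (MHB), per CLSI microbroth dilution. Overnight cultures were adjusted in saline to 0.5 McFarland, then diluted 1:50 in MHB to about 5 × 10^5 CFU/mL final, and incubated 18 h at 37 °C. MIC was the lowest concentration with no visible turbidity, confirmed at 590 nm. Fold potentiation = MIC alone / MIC with adjuvant.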

In experiment [3] the test system is Acinetobacter baumannii. In words: Potentiation of piperacilin-induced antibiotic activity against Acinetobacter baumannii ATCC 17978 assessed as MIC fold reduction at 8 ug/ml after 18 hrs by microbroth dilution method. In kind it is functional. The settings on record: dose 8 µg/ml.
The subject of experiment [4] is Pseudomonas aeruginosa. Description: Antibacterial activity against MDR clinical isolate Pseudomonas aeruginosa PA88949 assessed as potentiation of cefiderocol antibacterial activity by measuring FIC index after 18 hrs by microbroth dilution method. In kind it is functional. Put shortly:
(§2)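 Checkerboard in MHB (iron-replete, not iron-depleted CAMHB). Cefiderocol was 2-fold serially diluted along one axis and the adjuvant along the other. Inoculum was 0.5 McFarland diluted 1:50, about 5 × 10^5 CFU/mL final. Incubation was 18 h at 37 °C, with turbidity read visually and confirmed at 590 nm. FIC was the MIC in combination over the MIC alone for each agent, and the FIC index was their sum. Cut-offs were ≤0.5 synergy, >0.5–4 additive, >4 antagonism.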

For experiment [5], the system named is Klebsiella pneumoniae. In words: Antibacterial activity against Klebsiella pneumoniae KP113250 assessed as potentiation of cefiderocol antibacterial activity by measuring FIC after 18 hrs by microbroth dilution method. The experiment is classed as functional. Put shortly:
(§3)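 Checkerboard in Mueller-Hinton broth: cefiderocol 2-fold diluted on one axis, adjuvant 2-fold on the other. Overnight cultures were adjusted to 0.5 McFarland in saline, diluted 1:50 in MHB, and inoculated at about 5 × 10^5 CFU/mL. Incubation was 18 h at 37 °C. Turbidity was read visually and confirmed at 590 nm. FIC index = FIC of antibiotic + FIC of adjuvant; ≤0.5 synergy, >4 antagonism.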

The subject of experiment [6] is Acinetobacter baumannii. Description: Potentiation of sulfamethoxazole-induced antibiotic activity against Acinetobacter baumannii ATCC 17978 assessed as MIC fold reduction at 8 ug/ml after 18 hrs by microbroth dilution method. In kind it is functional. The settings on record: dose 8 µg/ml.
For experiment [7], the system named is Pseudomonas aeruginosa. In words: Potentiation of novobiocin-induced antibiotic activity against Pseudomonas aeruginosa PAO1 assessed as MIC fold reduction at 8 ug/ml after 18 hrs by microbroth dilution method. In kind it is functional. The settings on record: dose 8 µg/ml.
The subject of experiment [8] is Pseudomonas aeruginosa. Description: Potentiation of ceftolozane-induced antibiotic activity against MDR clinical isolate Pseudomonas aeruginosa PA259 assessed as MIC fold reduction at 8 ug/ml after 18 hrs by microbroth dilution method. The settings on record: dose 8.0 µg/ml. The experiment is classed as functional, organism-based. Put shortly:
as §1

For experiment [9], the system named is Escherichia coli. Description: Antibacterial activity against Escherichia coli ATCC 25922 assessed as reduction in bacterial growth after 18 hrs in presence of cefiderocol by microbroth dilution method. The experiment is classed as functional. In a few lines:
as §3

Experiment [10] concerns Pseudomonas aeruginosa. In words: Antibacterial activity against MDR clinical isolate Pseudomonas aeruginosa PA86052 assessed as reduction in bacterial growth after 18 hrs by microbroth dilution method. The experiment is classed as functional. Put shortly: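 CLSI broth microdilution. Overnight cultures were adjusted in saline to 0.5 McFarland, diluted 1:50 in Mueller-Hinton broth (MHB), and inoculated at about 5 × 10^5 CFU/mL. Agents were 2-fold serially diluted in MHB, mixed 1:1 with inoculum, and held at 37 °C for 18 h. MIC was the lowest concentration with no visible turbidity, confirmed at 590 nm.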

Experiment [11] deals with Acinetobacter baumannii. Description: Antibacterial activity against Acinetobacter baumannii ATCC 17978 assessed as reduction in bacterial growth after 18 hrs in presence of cefiderocol by microbroth dilution method. The experiment is classed as functional. In a few lines: as §3
For experiment [12], the system named is Pseudomonas aeruginosa. Description: Antibacterial activity against colistin-resistant clinical isolate Pseudomonas aeruginosa PA101243 assessed as reduction in bacterial growth after 18 hrs in presence of cefiderocol by microbroth dilution method. The experiment is classed as functional. Put shortly:
as §2

The test system of experiment [13] is Klebsiella pneumoniae. Description: Antibacterial activity against Klebsiella pneumoniae KP116381 assessed as reduction in bacterial growth after 18 hrs in presence of cefiderocol by microbroth dilution method. The experiment is classed as functional. In a few lines:
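Checkerboard in MHB. Cefiderocol was 2-fold serially diluted along one axis and the adjuvant along the other. Inoculum was prepared from 0.5 McFarland saline suspensions diluted 1:50 in MHB, giving about 5 × 10^5 CFU/mL final. Plates ran 18 h at 37 °C, with turbidity confirmed at 590 nm. FIC = combination MIC ÷ MIC alone for each agent, and FIC index = sum of both. Interpretation: ≤0.5 synergy, >0.5–4 additive, >4 antagonism.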

In experiment [14] the test system is Escherichia coli. In words: Antibacterial activity against Escherichia coli 94393 assessed as reduction in bacterial growth after 18 hrs by microbroth dilution method. The experiment is classed as functional. Put shortly:
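CLSI microbroth dilution in MHB. Overnight cultures were adjusted to 0.5 McFarland in saline, diluted 1:50, and inoculated at about 5 × 10^5 CFU/mL. Agents were 2-fold serially diluted and incubated 18 h at 37 °C. MIC is the lowest concentration without visible turbidity, confirmed by absorbance at 590 nm. Medium with and without cells served as controls.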

Experiment [15] relates to Klebsiella pneumoniae. Description: Antibacterial activity against Klebsiella pneumoniae KP113250 assessed as reduction in bacterial growth after 18 hrs in presence of cefiderocol by microbroth dilution method. In kind it is functional. In a few lines:
as §3

The test system of experiment [16] is Acinetobacter baumannii. Description: Antibacterial activity against Acinetobacter baumannii AB031 assessed as reduction in bacterial growth after 18 hrs in presence of cefiderocol by microbroth dilution method. In kind it is functional. Put shortly: as §3
The subject of experiment [17] is Acinetobacter baumannii. In words: Antibacterial activity against Acinetobacter baumannii AB92247 assessed as reduction in bacterial growth after 18 hrs in presence of cefiderocol by microbroth dilution method. In kind it is functional. In a few lines: as §3
Experiment [18] relates to Pseudomonas aeruginosa. In words: Antibacterial activity against MDR clinical isolate Pseudomonas aeruginosa PA100036 assessed as reduction in bacterial growth after 18 hrs by microbroth dilution method. In kind it is functional. In a few lines: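 Broth microdilution per CLSI in Mueller-Hinton broth (MHB). Overnight cultures were adjusted to 0.5 McFarland in saline, diluted 1:50 in MHB, and added at about 5 × 10^5 CFU/mL final to equal volumes of 2-fold serial dilutions of agent. Incubation was 18 h at 37 °C. MIC was the lowest concentration with no visible turbidity, confirmed by absorbance at 590 nm.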

Experiment [19] relates to Acinetobacter baumannii. Description: Potentiation of cotrimoxazole-induced antibiotic activity against Acinetobacter baumannii ATCC 17978 assessed as MIC fold reduction at 8 ug/ml after 18 hrs by microbroth dilution method. The settings on record: dose 8 µg/ml. In kind it is functional. Put shortly:
as §1

Experiment [20] deals with Pseudomonas aeruginosa. Description: Potentiation of ceftolozane-induced antibiotic activity against […] Pseudomonas aeruginosa PAO1 assessed as MIC fold reduction at 8 ug/ml after 18 hrs by microbroth dilution method. In kind it is functional, organism-based. The settings on record: dose 8.0 µg/ml. Put shortly: as §1
For experiment [21], the system named is Pseudomonas aeruginosa. In words: Potentiation of moxifloxacin-induced antibiotic activity against Pseudomonas aeruginosa PAO1 assessed as reduction in microbial growth at 8 ug/ml up to 24 hrs by microbroth dilution method. The settings on record: dose 8 µg/ml. The experiment is classed as functional.

As for `NC[C@H]1O[C@H](O[C@H]2[C@H](OCCCCc3cn(-c4ccc(NC(=O)c5cc(Cl)ccc5O)cc4)nn3)[C@@H](O[C@H]3O[C@H](CO)[C@@H](O)[C@H](N)[C@H]3O)[C@H](N)C[C@@H]2N)[C@H](N)C[C@@H]1O`, the “fold change (FC)” value with Acinetobacter baumannii [1], in the experiment on Pseudomonas aeruginosa [2], with Acinetobacter baumannii [3], with Acinetobacter baumannii [6], with Pseudomonas aeruginosa [7] and in the experiment on Acinetobacter baumannii [19] was 4 in each case. Also, the values for the FIC with Pseudomonas aeruginosa [4] and in the experiment with Klebsiella pneumoniae [5] were 1 and 0.25, respectively. Further, the outcome in the experiment on Pseudomonas aeruginosa [8] and with Pseudomonas aeruginosa [20] was Active. The MIC in the experiment on Escherichia coli [9] was 0.25 µg/mL; with Pseudomonas aeruginosa [10] it was > 128 µg/mL; in the experiment on Acinetobacter baumannii [11], 16 µg/mL; in the experiment with Pseudomonas aeruginosa [12], 2 µg/mL; in the experiment on Klebsiella pneumoniae [13], 0.25 µg/mL; in the experiment on Escherichia coli [14], > 128 µg/mL. The MIC was 4 µg/mL in the experiment with Klebsiella pneumoniae [15], 0.25 µg/mL with Acinetobacter baumannii [16], 8 µg/mL in the experiment on Acinetobacter baumannii [17] and > 128 µg/mL in the experiment with Pseudomonas aeruginosa [18]. Moreover, the Activity with Pseudomonas aeruginosa [21] is recorded as >3 log10CFU/ml.
